SENP7 block – blocks the human protease SENP7 | Q9BQF6 | recombinant SENP7, Z-RLRGG-aminoluciferin luminescence, 40 min | inhibition, % at 5 µM | hit rate 1.5% among 330,000 | AID 434973;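 active = inhibition above about 50% at the single test dose, limit read from the data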;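 note: plate controls were DMSO with enzyme for no effect and no enzyme buffer wells for full effect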
SENP8 block-1 – blocks human SENP8 cleavage of Nedd8 substrate; Q96LD8; recombinant SENP8, Nedd8 substrate fluorescence; inhibition, % at 20 µM; hit rate 0.64% among 360,000; in the data active = inhibition mostly above about 40%, no sharp cut-off; inactive = mostly below about 27%
NRP1-CendR mod – modulators of CendR peptide binding to human neuropilin-1. O14786. FAM-RPARPAR peptide binding to NRP-1, fluorescence polarization. inhibition, % at 25 µM. hit rate 0.85% among 360,000;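 active = inhibition or corrected inhibition above about 18%, plus a signal ratio from 0.5 to 1.5, limit read from the data, passing the limit was not always enough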
SENP1 inh – inhibitors of human SENP1 SUMO protease catalytic domain. hit rate 0.21% among 360,000. AID 624204. recombinant SENP1 catalytic domain, CyPet-SUMO1-YPet FRET cleavage. inhibition, % at 10 µM. Q9P0U3;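 active = inhibition at least 30% at 10 µM, raw YFP signal under a set limit, fluorescence ratio 0.5 to 1.5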;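 note: 0% = enzyme with DMSO and 100% = no enzyme wells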
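Compound: 10 µM single point, 0.5% DMSO; Test system: hSENP1 catalytic domain, recombinant; Timing: 50 min reaction at room temperature; Technique: FRET, CFP and YFP emission; Control set: no-enzyme wells low, DMSO-plus-enzyme wells high control.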
SENP6 inh – inhibitors of human SENP6 protease; hit rate 1.8% among 330,000; Recombinant SENP6 catalytic domain, aminoluciferin luminescence; Q9GZR1; inhibition, % at 10 µM;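 active = inhibition above about 50% at the single tested dose, limit read from the data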;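 note: plate controls were DMSO wells with enzyme for no effect and DMSO wells lacking enzyme for full effect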
Target sequence (Q9GZR1 628-1112 limits assumed): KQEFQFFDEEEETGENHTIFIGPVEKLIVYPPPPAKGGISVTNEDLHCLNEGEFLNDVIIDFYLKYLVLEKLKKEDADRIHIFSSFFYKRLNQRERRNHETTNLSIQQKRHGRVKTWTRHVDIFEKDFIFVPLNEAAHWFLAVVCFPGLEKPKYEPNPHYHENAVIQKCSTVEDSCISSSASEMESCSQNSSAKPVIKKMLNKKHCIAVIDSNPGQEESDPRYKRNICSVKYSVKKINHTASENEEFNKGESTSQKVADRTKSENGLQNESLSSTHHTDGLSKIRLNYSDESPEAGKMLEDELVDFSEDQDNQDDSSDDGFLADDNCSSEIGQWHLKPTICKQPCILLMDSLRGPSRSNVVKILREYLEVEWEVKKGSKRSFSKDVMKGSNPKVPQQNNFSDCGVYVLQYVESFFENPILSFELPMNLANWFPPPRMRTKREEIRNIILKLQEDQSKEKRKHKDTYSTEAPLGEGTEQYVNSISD
SENP8 block-2 – blocks the human protease SENP8 | inhibition, % at 10 µM | purified SENP8, Z-RLRGG-aminoluciferin cleavage, luminescence | hit rate 1.2% among 330,000; in the data active = inhibition above about 50%
SENP8 inh conf – SENP8 (human) inhibition, single concentration confirmation; inhibition, % at 25 µM; shares compounds with SENP8 block-1; purified SENP8, Nedd8-AMC/pro-Nedd8 cleavage fluorescence, 30 min; hit rate 15% among 1,400; AID 624319; in the data active = inhibition mostly above about 39%, no sharp cut-off; inactive = mostly below about 34%
The depositor's hits bear a star. Rows were chosen to be rich in hits. Some 3.3% of all compounds tested hit in one or more screens of this group.

Screening COC(=O)Nc1ccc(S(=O)(=O)NC2CCS(=O)(=O)C2)cc1 (configuration not stated) returned SENP7 block 6, SENP8 block-1 45*, NRP1-CendR mod 12, SENP1 inh 1, SENP6 inh 20, SENP8 block-2 6 and SENP8 inh conf 32.
COc1cc(C(=O)N/N=C/c2ccc(OC(=O)c3cccc(C)c3)cc2)ccc1O was read as SENP7 block 0, SENP8 block-1 8, NRP1-CendR mod 7, SENP1 inh 0, SENP6 inh -10 and SENP8 block-2 3.
For CC(=O)N1CCN(C(=O)CCC(=O)O)CC1 the results were SENP7 block 11, SENP8 block-1 54*, NRP1-CendR mod 4, SENP1 inh 4, SENP6 inh -24, SENP8 block-2 -1 and SENP8 inh conf 23.
Screening CNc1ccc(/C=C2\COc3ccccc3C2=O)cc1[N+](=O)[O-] returned SENP7 block -18, SENP8 block-1 50*, NRP1-CendR mod -19, SENP1 inh 6, SENP6 inh -8, SENP8 block-2 -6 and SENP8 inh conf 14.
Screening COc1ccc(N/C=C\C(=O)c2ccc3ccccc3c2)cc1 returned SENP7 block 0, SENP8 block-1 -20, NRP1-CendR mod 10, SENP1 inh -42, SENP6 inh -11 and SENP8 block-2 -12.
For C[C@H]1CN([C@@H](C)CO)C(=O)CCCn2nncc2CO[C@H]1CN(C)S(=O)(=O)c1ccc(C#N)cc1 the results were SENP8 block-1 10, NRP1-CendR mod 12 and SENP1 inh 1.
`CNc1cccccc1=S` gave SENP7 block 7, SENP8 block-1 62*, NRP1-CendR mod 25*, SENP1 inh -13, SENP6 inh 3, SENP8 block-2 5 and SENP8 inh conf 10.
CN1CCN(CC(=O)n2c3c(c4ccccc42)CCCC3)CC1 was read as SENP7 block 4, SENP8 block-1 44*, NRP1-CendR mod 16, SENP1 inh -17, SENP6 inh 20, SENP8 block-2 15 and SENP8 inh conf 38.
`Cc1cc(C(=O)N/N=C\c2cc(C(C)(C)C)ccc2O)n[nH]1` gave SENP7 block -3, SENP8 block-1 -3, NRP1-CendR mod 4, SENP1 inh -1, SENP6 inh 7 and SENP8 block-2 9.
COc1ccc(CSc2nnnn2C)cc1[N+](=O)[O-] was read as SENP7 block 9, SENP8 block-1 48*, NRP1-CendR mod 12, SENP1 inh 2, SENP6 inh -3, SENP8 block-2 2 and SENP8 inh conf 14.
For O=c1c2[nH]cnc2n(-c2ccccc2)c(=O)n1Cc1ccccc1 the results were SENP7 block 9, SENP8 block-1 -1, NRP1-CendR mod -8, SENP1 inh -7, SENP6 inh -14 and SENP8 block-2 -2.
For CNC(=O)c1ccc(OC2CSC2)cc1 the results were SENP7 block -5, SENP8 block-1 21, NRP1-CendR mod 11, SENP1 inh 0, SENP6 inh -20 and SENP8 block-2 1.
COCCN1C(=O)CSCC1(C)C(=O)NC(C)C (configuration not stated) was read as SENP8 block-1 9, NRP1-CendR mod 0 and SENP1 inh 1.
For O=C(O)c1cccc(Br)c1 the results were SENP8 block-1 42*, NRP1-CendR mod -10, SENP1 inh 1 and SENP8 inh conf 4.
For O=C(c1ccc(NC(=O)C2(c3ccccc3)CCCC2)cc1)N1CCOCC1 the results were SENP7 block -6, SENP8 block-1 16, NRP1-CendR mod 6, SENP1 inh 2, SENP6 inh -49 and SENP8 block-2 1.
CCN(C(=O)COC(=O)c1cnccn1)c1cccc2ccccc12 was read as SENP7 block 4, SENP8 block-1 11, NRP1-CendR mod -4, SENP1 inh -3, SENP6 inh 7 and SENP8 block-2 3.
Screening COc1ccccc1Cn1nnc2c(=O)[nH]c(C3CCN(C(=O)c4ccc(F)cc4)CC3)nc21 returned SENP7 block -1, SENP8 block-1 53*, NRP1-CendR mod -5, SENP1 inh 0, SENP6 inh 8, SENP8 block-2 2 and SENP8 inh conf 8.
CC(=O)O[C@H]1[C@@H](O)[C@H](O)[C@H](Oc2c(O)c(C)c3c4c2[C@@H](C)CC[C@@H]4[C@@H](C)C[C@@H]3C=C(C)C)O[C@H]1C was read as SENP8 block-1 3, NRP1-CendR mod -4 and SENP1 inh -6.
Cc1nnc2n(-c3ccccc3)c(=O)c3ccccc3n12 was read as SENP7 block -4, SENP8 block-1 41*, NRP1-CendR mod -2, SENP1 inh 4, SENP6 inh 3, SENP8 block-2 -1 and SENP8 inh conf 1.
Screening CN(C(=O)CSc1nnc(CN2CCCC2)n1Cc1ccccc1)c1ccccc1 returned SENP7 block 0, SENP8 block-1 8, NRP1-CendR mod -4, SENP1 inh -1, SENP6 inh -6 and SENP8 block-2 17.
`CC(C)Cc1csc(NC(=O)c2ccccc2Cl)c1C(=O)O` gave SENP7 block 5, SENP8 block-1 11, NRP1-CendR mod -8, SENP1 inh -2, SENP6 inh 8 and SENP8 block-2 9.
Screening Cc1ccc(C(=O)N2C(=S)C(c3ccc(F)cc3)=NC23CCN(C)CC3)cc1 returned SENP7 block 0, SENP8 block-1 66*, NRP1-CendR mod 1, SENP1 inh 4, SENP6 inh -6, SENP8 block-2 -18 and SENP8 inh conf 58*.
Screening O=C(Nc1cccc2ccccc12)c1csc(COCCO)n1 returned SENP8 block-1 5, NRP1-CendR mod -10 and SENP1 inh 1.
For O=C(Cn1cc([N+](=O)[O-])cn1)Nc1ccc(Cn2cc(Br)cn2)cc1 the results were SENP7 block -6, SENP8 block-1 40*, NRP1-CendR mod -3, SENP1 inh 1, SENP6 inh -12, SENP8 block-2 -12 and SENP8 inh conf 5.
`Cc1nc(SCC(=O)O)c2oc3ccccc3c2n1` gave SENP7 block 6, SENP8 block-1 47*, NRP1-CendR mod 6, SENP1 inh 0, SENP6 inh -9, SENP8 block-2 6 and SENP8 inh conf 12.

Bioassay records (PubChem)
